In ChEMBL document CHEMBL1136377, “2,4-disubstituted pyrimidines: a novel class of KDR kinase inhibitors” (Bioorg Med Chem Lett, 2003):
pIC50: −log10 of the molar value.

Columns and labels:
[1] = target: T1, Vascular endothelial growth factor receptor 2 (Homo sapiens, UniProt P35968); test: Biochemical inhibition of phosphorylation of a poly-Glu/Tyr (4:1) peptide substrate by isolated vascular endothelial growth factor receptor 2 (cloned and expressed as a GST-fusion protein).
[2] = target: Vascular endothelial growth factor receptor 1 and 2 (Flt-1 and KDR) (Homo sapiens) (UniProt P17948+P35968); test: Selectivity for VEGF-receptor 2 (KDR) over VEGF-receptor 1 (FLT-1); type: protein assay
[3] = target: VEGF-receptor 2 and Fibroblast growth factor receptor 1 (Homo sapiens) (UniProt P35968+P11362); test: Selectivity for VEGF-receptor 2 (KDR) over FGF-receptor 1; type: protein assay
[4] = target: T2, Vascular endothelial growth factor receptor (Homo sapiens, UniProt P17948+P35916+P35968); test: Inhibition of VEGFstimulated mitogenesis in human umbilical vein endothelial cells.; type: functional, cell-based; settings: endothelial cell
[5] = target: VEGF-receptor 2 and Fibroblast growth factor receptor 2 (Homo sapiens) (UniProt P35968+P21802); test: Selectivity for VEGF-receptor 2 (KDR) over FGF-receptor 2; type: protein assay
[6] = target: VEGF-receptor 2 and tyrosine-protein kinase SRC (Homo sapiens) (UniProt P12931+P35968); test: Selectivity for VEGF-receptor (KDR) over c-SRC; type: protein assay
Sequence of VEGF-receptor 2 and tyrosine-protein kinase SRC (Homo sapiens) (P12931 whole entry, looked up): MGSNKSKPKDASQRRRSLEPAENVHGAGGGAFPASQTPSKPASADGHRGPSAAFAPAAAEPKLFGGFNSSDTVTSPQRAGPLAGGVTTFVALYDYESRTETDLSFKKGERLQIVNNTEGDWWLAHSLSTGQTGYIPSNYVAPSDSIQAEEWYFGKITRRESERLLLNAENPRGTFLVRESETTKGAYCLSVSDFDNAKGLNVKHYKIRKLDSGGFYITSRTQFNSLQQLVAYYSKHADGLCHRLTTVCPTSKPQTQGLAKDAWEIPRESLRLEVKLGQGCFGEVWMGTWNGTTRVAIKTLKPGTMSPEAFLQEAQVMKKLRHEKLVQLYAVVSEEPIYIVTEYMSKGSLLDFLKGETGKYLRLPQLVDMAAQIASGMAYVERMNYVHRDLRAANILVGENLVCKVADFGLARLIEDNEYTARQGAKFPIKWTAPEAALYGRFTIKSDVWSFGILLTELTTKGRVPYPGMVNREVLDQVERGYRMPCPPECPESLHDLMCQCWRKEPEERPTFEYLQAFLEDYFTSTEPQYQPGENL
Sequence of VEGF-receptor 2 and tyrosine-protein kinase SRC (Homo sapiens) (P35968 whole entry, looked up): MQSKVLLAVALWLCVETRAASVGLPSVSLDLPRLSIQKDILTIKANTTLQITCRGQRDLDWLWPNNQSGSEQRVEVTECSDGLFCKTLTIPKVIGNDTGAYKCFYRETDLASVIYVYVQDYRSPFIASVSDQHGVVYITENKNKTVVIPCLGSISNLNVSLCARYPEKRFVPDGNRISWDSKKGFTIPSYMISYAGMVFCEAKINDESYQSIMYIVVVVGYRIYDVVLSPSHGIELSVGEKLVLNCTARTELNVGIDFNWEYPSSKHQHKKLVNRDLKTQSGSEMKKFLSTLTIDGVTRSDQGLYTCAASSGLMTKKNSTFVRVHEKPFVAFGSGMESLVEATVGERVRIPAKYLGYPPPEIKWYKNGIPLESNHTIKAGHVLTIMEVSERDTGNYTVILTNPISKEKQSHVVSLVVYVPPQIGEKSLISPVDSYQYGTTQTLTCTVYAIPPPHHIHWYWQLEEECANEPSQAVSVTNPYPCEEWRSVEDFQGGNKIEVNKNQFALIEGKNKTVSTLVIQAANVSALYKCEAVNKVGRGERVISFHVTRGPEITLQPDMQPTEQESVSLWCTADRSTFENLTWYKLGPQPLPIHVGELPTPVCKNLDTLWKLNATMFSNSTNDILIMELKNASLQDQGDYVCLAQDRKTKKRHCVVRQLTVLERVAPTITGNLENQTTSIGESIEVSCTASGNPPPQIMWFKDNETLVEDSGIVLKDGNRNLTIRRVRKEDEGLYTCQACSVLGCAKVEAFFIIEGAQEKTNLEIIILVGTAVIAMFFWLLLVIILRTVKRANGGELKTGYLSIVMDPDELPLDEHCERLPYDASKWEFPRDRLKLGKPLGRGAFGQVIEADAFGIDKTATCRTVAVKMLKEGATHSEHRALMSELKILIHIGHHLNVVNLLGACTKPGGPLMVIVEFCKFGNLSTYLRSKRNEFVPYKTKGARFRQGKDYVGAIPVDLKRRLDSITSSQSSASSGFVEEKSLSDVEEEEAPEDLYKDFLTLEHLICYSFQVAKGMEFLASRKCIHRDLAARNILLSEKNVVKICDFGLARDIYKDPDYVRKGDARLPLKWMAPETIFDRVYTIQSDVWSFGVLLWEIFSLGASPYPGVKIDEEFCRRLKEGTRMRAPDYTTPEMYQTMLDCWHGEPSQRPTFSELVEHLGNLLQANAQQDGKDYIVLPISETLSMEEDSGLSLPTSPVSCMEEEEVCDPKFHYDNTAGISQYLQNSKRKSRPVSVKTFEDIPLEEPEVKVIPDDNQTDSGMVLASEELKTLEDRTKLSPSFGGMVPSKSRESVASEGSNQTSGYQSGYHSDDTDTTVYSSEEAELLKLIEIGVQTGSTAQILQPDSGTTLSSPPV

[7] = target: VEGF-receptor 2 and PDGF-receptor beta (KDR and PDGFR beta) (Homo sapiens) (UniProt P09619+P35968); test: Selectivity for VEGF-receptor 2 (KDR) over PDGF-receptor beta; type: protein assay
[8] = target: Vascular endothelial growth factor receptor 2 and 3 (KDR and Flt-4) (Homo sapiens) (UniProt P35916+P35968); test: Selectivity for VEGF-receptor 2 (KDR) over VEGF-receptor 3 (FLT-4); type: protein assay
[9] = target: T1, Vascular endothelial growth factor receptor 2; test: Biochemical inhibition of phosphorylation of a poly-Glu/Tyr (4:1) peptide substrate by isolated vascular endothelial growth factor receptor 2 (cloned and expressed as a GST-fusion protein)
[10] = target: T2, Vascular endothelial growth factor receptor; test: Inhibition of VEGFstimulated mitogenesis in human umbilical vein endothelial cells; type: functional, cell-based; settings: endothelial cell
[11] = Volume distribution constant was determined; type: ADME, organism-based, Canis lupus familiaris; settings: dog, in vivo; read-out: Vdss
[12] = Plasma clearance was determined; type: ADME, organism-based, Canis lupus familiaris; settings: dog
[13] = Half life period was determined; type: ADME, organism-based, Canis lupus familiaris; settings: dog, in vivo
[14] = Partition coefficient (logP); type: physicochemical; settings: octanol/water
How it was run: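 Partition coefficient measured by HPLC analysis of an octanol/phosphate buffer (pH 7.4) system.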

[15] = target: T2, Vascular endothelial growth factor receptor; test: Inhibition of VEGF-stimulated mitogenesis in human umbilical vein endothelial cells at 500 nM; type: functional, cell-based; settings: Endothelial cell

T1 sequence (P35968 whole entry, the tested form may be a part): as the sequence (P35968 whole entry, looked up) above

Q: With `FC(F)(F)c1cc(Nc2nccc(-n3ccnc3-c3ccccc3)n2)cc(C(F)(F)F)c1` as the compound, how does the pIC50 [1] read?
A: 7.11

Q: Which results are given for `Cc1cccc(Nc2nccc(-n3ccnc3-c3ccccc3)n2)c1`?
A: pIC50 [1]: 7.74; Selectivity [2]: 103; Selectivity [3]: 1020; IC50 [4]: 151 nM; Selectivity [5]: 686; Selectivity [6]: 11; Selectivity [7]: 22; Selectivity [8]: 13

Q: With `COc1ccc(Nc2nccc(-n3ccnc3-c3ccccc3)n2)cc1` as the compound, how does the pIC50 [1] read?
A: 6.41

Q: What does the source list for `Cc1cc(CO)cc(Nc2nccc(-n3ccnc3-c3ccccc3)n2)c1`?
A: pIC50 [9]: 8.05; IC50 [10]: 23 nM

Q: With `Cc1ccc(Nc2nccc(-n3ccnc3-c3ccccc3)n2)cc1` as the compound, how does the pIC50 [1] read?
A: 6.55

Q: With `CC(=O)N1CCN(Cc2cc(C)cc(Nc3nccc(-n4ccnc4-c4ccccc4)n3)c2)CC1` as the compound, how does the pIC50 [1] read?
A: 7.49

Q: What about the IC50 [10] of the same compound?
A: 396 nM

Q: With `Clc1cccc(Nc2nccc(-n3ccnc3-c3ccccc3)n2)c1` as the compound, how does the pIC50 [1] read?
A: 7.60

Q: With `Cc1ccccc1Nc1nccc(-n2ccnc2-c2ccccc2)n1` as the compound, how does the pIC50 [1] read?
A: 5.51

Q: With `Cc1cc(C)cc(Nc2cc(-n3ccnc3-c3ccccc3)ccn2)c1` as the compound, how does the pIC50 [1] read?
A: 6.05

Q: What does the source list for `Cc1cc(C)cc(Nc2nccc(-n3ccnc3-c3ccccc3)n2)c1`?
A: Vd [11]: 1.11 L/kg; pIC50 [1]: 8.22; Selectivity [2]: 30; Selectivity [3]: 606; clearance [12]: 30.1 mL/min/kg; IC50 [4]: 19 nM; Selectivity [5]: 261; half-life [13]: 42.6 min; Selectivity [6]: 10; Selectivity [7]: 6; logP [14]: 3.74; Selectivity [8]: 5

Q: With `Cc1cc(C)cc(Nc2cc(-n3ccnc3-c3ccccc3)ncn2)c1` as the compound, how does the pIC50 [1] read?
A: 5.74

Q: With `c1ccc(-c2nccn2-c2ccnc(Nc3ccccn3)n2)cc1` as the compound, how does the pIC50 [1] read?
A: 5.17

Q: Which results are given for `COc1cc(Nc2nccc(-n3ccnc3-c3ccccc3)n2)cc(OC)c1`?
A: pIC50 [1]: 8.30; IC50 [10]: 22 nM

Q: With `[O-][n+]1cccc(Nc2nccc(-n3ccnc3-c3ccccc3)n2)c1` as the compound, how does the pIC50 [1] read?
A: 5.45

Q: With `COc1cc(Nc2nccc(-n3ccnc3-c3ccccc3)n2)cc(C(F)(F)F)c1` as the compound, how does the pIC50 [1] read?
A: 4.72

Q: With `FC(F)(F)c1cccc(Nc2nccc(-n3ccnc3-c3ccccc3)n2)c1` as the compound, how does the pIC50 [1] read?
A: 8.00

Q: What about the IC50 [10] of the same compound?
A: 303 nM

Q: With `Clc1cc(Cl)cc(Nc2nccc(-n3ccnc3-c3ccccc3)n2)c1` as the compound, how does the pIC50 [1] read?
A: 7.59

Q: With `c1ccc(Nc2nccc(-n3ccnc3-c3ccccc3)n2)cc1` as the compound, how does the pIC50 [1] read?
A: 6.98

Q: And the Selectivity [2]?
A: 13

Q: What about the Selectivity [3] of the same compound?
A: 295

Q: And the inhibition [15]?
A: 8%

Q: And the Selectivity [6]?
A: 11

Q: And the Selectivity [8]?
A: 5

Q: With `COc1ccccc1Nc1nccc(-n2ccnc2-c2ccccc2)n1` as the compound, how does the pIC50 [1] read?
A: 6.54

Q: With `c1ccc(-c2nccn2-c2ccnc(Nc3ccncc3)n2)cc1` as the compound, how does the pIC50 [1] read?
A: 6.56

Q: With `c1ccc(-c2nccn2-c2ccnc(Nc3cccnc3)n2)cc1` as the compound, how does the pIC50 [1] read?
A: 6.47

Q: With `Cc1cc(C)cc(Nc2nccc(-n3cc(C)nc3-c3ccccc3)n2)c1` as the compound, how does the pIC50 [1] read?
A: 6.35

Q: With `Cc1cc(Nc2nccc(-n3ccnc3-c3ccccc3)n2)cc(C(F)(F)F)c1` as the compound, how does the pIC50 [1] read?
A: 8.30

Q: What about the IC50 [10] of the same compound?
A: 26 nM

Q: Which results are given for `COc1cccc(Nc2nccc(-n3ccnc3-c3ccccc3)n2)c1`?
A: pIC50 [1]: 7.70; IC50 [10]: 88 nM
